Measurements: ChEMBL document CHEMBL1141164, “Design and synthesis of a series of melamine-based nitroheterocycles with activity against Trypanosomatid parasites” (J Med Chem, 2005)
“And” between values parts separate entries of the source, which are not always exact repeats. Identical values can stand only once. Values belong to the compound of their own block, whether it stands above or below them.

What was measured:
[1] = system: Trypanosoma brucei brucei; experiment: In vitro inhibitory concentration against blood stream Trypanosoma brucei brucei AT1 wild type incubated for 72 h at 37 degree C; format: functional, organism-based
How it was run: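 Wild-type T. b. brucei trypomastigotes, tested alongside the P2 knockout (TbAT1-/-). Alamar Blue viability assay used to derive IC50 values.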

[2] = system: Trypanosoma brucei rhodesiense; experiment: Inhibitory concentration in vitro against blood stream Trypanosoma brucei rhodesiense incubated for 72 hr at 37 degree C; format: functional, organism-based
How it was run: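 T. b. rhodesiense STIB900 trypomastigotes, a 1982 human isolate from Tanzania, grown in minimum essential medium with 2-mercaptoethanol and 15% heat-inactivated horse serum. Drug dilutions 90 to 0.123 μg/mL, 72 h at 37 °C, 5% CO2.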

Trypanosoma cruzi [3] = experiment: In vitro inhibitory concentration against intracellular amastigotes of Trypanosoma cruzi in rat skeletal myoblasts incubated for 37 degree C for 4 days; format: functional, organism-based; conditions: 96 h
How it was run: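 L-6 myoblasts seeded at 2000 cells/well in RPMI 1640 with 10% FBS and 2 mM L-glutamine. After 24 h, 5000 T. cruzi Tulahuen C2C4 (LacZ) trypomastigotes added with serial drug dilution. Incubated 4 days at 37 °C in 5% CO2, then CPRG/Nonidet added.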

[4] = system: Trypanosoma brucei brucei; experiment: In vitro inhibitory concentration against blood stream Trypanosoma brucei brucei AT1 knockout mutant with a non functional P2 transporter incubated for 72 h at 37 degree C; format: organism-based
How it was run: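 Bloodstream T. b. brucei trypomastigotes, wild type or P2 transporter knockout (TbAT1-/-), were tested side by side. Viability was read by Alamar Blue fluorescence and IC50 values were determined.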

[5] = target: T1, Nucleoside transporter 2 (Trypanosoma brucei brucei) (UniProt Q9U763); experiment: In vitro inhibitory concentration against P2 aminopurine transporter of Trypanosoma brucei brucei 427 adenosine (0.5 uM) uptake in presence of 1 mM inosine
T1 sequence (whole entry): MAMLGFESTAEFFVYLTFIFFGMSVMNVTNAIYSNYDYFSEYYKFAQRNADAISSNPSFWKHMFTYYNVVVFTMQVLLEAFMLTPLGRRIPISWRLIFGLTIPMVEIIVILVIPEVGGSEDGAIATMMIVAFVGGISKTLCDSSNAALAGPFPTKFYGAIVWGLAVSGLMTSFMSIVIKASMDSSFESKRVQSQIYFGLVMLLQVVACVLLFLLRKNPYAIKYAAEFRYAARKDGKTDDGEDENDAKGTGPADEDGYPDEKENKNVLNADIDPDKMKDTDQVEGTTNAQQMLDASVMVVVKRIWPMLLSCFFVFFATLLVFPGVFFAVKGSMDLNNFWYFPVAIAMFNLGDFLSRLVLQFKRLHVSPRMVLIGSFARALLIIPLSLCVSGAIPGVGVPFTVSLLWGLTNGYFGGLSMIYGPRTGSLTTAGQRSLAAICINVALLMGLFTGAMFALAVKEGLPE
How it was run: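 Blood-purified T. b. brucei 427 held on ice in Carter's buffered saline. Uptake of radiolabeled adenosine fixed at 0.5 μM via P2, measured with 1 mM inosine present to block P1, by centrifugation through oil over a range of inhibitor concentrations. IC50 obtained by plotting inhibition against inhibitor concentration.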

L6 = experiment: Concentration causing cytotoxicity to 50% of L-6 rat skeletal myoblasts; format: functional, cell-based
How it was run: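 L-6 rat skeletal myoblasts run in the same Alamar Blue assay as the trypanosome screen. Serial dilutions spanning 90 to 0.123 μg/mL, 72 h at 37 °C under 5% CO2, then Alamar Blue for a further 2–4 h. Fluorescence read at ex 536/em 588 nm and expressed as % of control to give IC50.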

Leishmania donovani [6] = experiment: Inhibitory concentration in vitro against intracellular amastigotes of Leishmania donovani in mouse peritoneal macrophages incubated for 96 hr at […]; tox is toxic to macrophages
Trypanosoma brucei [7] = experiment: Inhibitory concentration against wild-type (427) Trypanosoma brucei; format: functional, organism-based
Trypanosoma brucei [8] = experiment: Inhibitory concentration against RAD51-/- mutant Trypanosoma brucei
Trypanosoma cruzi [9] = experiment: In vivo percent inhibition of compound at a dose of 45 mg/kg, p.o., for 5 doses in rodent model with Trypanosoma cruzi [ND = not determined]; conditions: po
Trypanosoma cruzi [10] = experiment: In vivo activity at a dose of 45 mg/kg, p.o., for 5 doses in rodent model with Trypanosoma cruzi, measured as survival days (control 13 days); conditions: route oral
Leishmania donovani [11] = experiment: Inhibitory concentration in vitro against intracellular amastigotes of Leishmania donovani in mouse peritoneal macrophages incubated for 96 hr at 27 degree C
Mus musculus [12] = experiment: In vivo antitrypanosomal activity at a dose of 4*20 mg/kg, i.p., in mice infected with Trypanosoma brucei brucei STIB 795 strain; 4/4; format: functional
Mus musculus [13] = experiment: In vivo antitrypanosomal activity at a dose of 4*20 mg/kg, i.p., in mice infected with Trypanosoma brucei rhodesiense STIB 900 strain; 1/4; format: functional
Mus musculus [14] = experiment: In vivo antitrypanosomal activity at a dose of 4*20 mg/kg, i.p., in mice infected with Trypanosoma brucei brucei STIB 795 strain, measured as survival days (control 7 days); format: functional
Mus musculus [15] = experiment: In vivo antitrypanosomal activity at a dose of 4*20 mg/kg, i.p., in mice infected with Trypanosoma brucei rhodesiense STIB 900 strain, measured as survival days (control 6.5 days); format: functional
Trypanosoma cruzi [16] = experiment: In vivo activity at a dose of 25 mg/kg, i.p., for 5 doses in rodent model with Trypanosoma cruzi, measured as survival days (control 13 days); conditions: route intraperitoneal
Mus musculus [17] = experiment: In vivo antitrypanosomal activity at a dose of 4*5 mg/kg, i.p., in mice infected with Trypanosoma brucei brucei STIB 795 strain; 4/4; format: functional
Mus musculus [18] = experiment: In vivo antitrypanosomal activity at a dose of 4*20 mg/kg, i.p., in mice infected with Trypanosoma brucei rhodesiense STIB 900 strain, measured as cured/infected; 0/4; format: functional
Mus musculus [19] = experiment: In vivo antitrypanosomal activity at a dose of 4*5 mg/kg, i.p., in mice infected with Trypanosoma brucei brucei STIB 795 strain, measured as survival days (control 7 days); format: functional
Mus musculus [20] = experiment: In vivo antitrypanosomal activity at a dose of 4*20 mg/kg, i.p., in mice infected with Trypanosoma brucei rhodesiense STIB 900 strain, measured as survival days (control 7 days); ND is not determined; format: functional
Mus musculus [21] = experiment: In vivo antitrypanosomal activity at a dose of 4*20 mg/kg, i.p., in mice infected with Trypanosoma brucei brucei STIB 795 strain; 0/4; format: functional
Mus musculus [22] = experiment: In vivo antitrypanosomal activity at a dose of 4*8 mg/kg, i.p., in mice infected with Trypanosoma brucei rhodesiense STIB 900 strain, measured as survival days (control 7 days); ND is not determined; format: functional
Mus musculus [23] = experiment: In vivo antitrypanosomal activity at a dose of 4*8 mg/kg, i.p., in mice infected with Trypanosoma brucei rhodesiense STIB 900 strain, measured as cured/infected; 4/4; format: functional
Mus musculus [24] = experiment: In vivo antitrypanosomal activity at a dose of 4*1 mg/kg, i.p., in mice infected with Trypanosoma brucei brucei STIB 795 strain; 2/4; format: functional
Mus musculus [25] = experiment: In vivo antitrypanosomal activity at a dose of 4*1 mg/kg, i.p., in mice infected with Trypanosoma brucei rhodesiense STIB 900 strain, measured as cured/infected; 0/4; format: functional
Mus musculus [26] = experiment: In vivo antitrypanosomal activity at a dose of 4*1 mg/kg, i.p., in mice infected with Trypanosoma brucei brucei STIB 795 strain, measured as survival days (control 7 days); format: functional
Mus musculus [27] = experiment: In vivo antitrypanosomal activity at a dose of 4*1 mg/kg, i.p., in mice infected with Trypanosoma brucei rhodesiense STIB 900 strain, measured as survival days (control 7 days); ND is not determined; format: functional

SMILES: Nc1nc(N)nc(N/N=C/c2cccc([N+](=O)[O-])c2)n1
IC50 [1]: > 75 µM
IC50 [2]: 52.9 µM
IC50 (Trypanosoma cruzi [3]): 328 µM

SMILES: Nc1nc(N)nc(N/N=C/c2cccs2)n1
IC50 [1]: 89 µM
IC50 [4]: 170 µM
IC50 [2]: 10.2 µM
IC50 [5]: 4.9 µM
IC50 (L6): 78.2 µM
IC50 (Trypanosoma cruzi [3]): 85.8 µM
IC50 (Leishmania donovani [6]): Toxic

SMILES: NNc1nc(N)nc(N)n1
IC50 [1]: > 200 µM
IC50 [4]: > 200 µM
IC50 [5]: 11.9 µM

SMILES: Nc1nc(N)nc(N/N=C/c2ccc([N+](=O)[O-])cc2)n1
IC50 [1]: > 75 µM
IC50 [2]: 29.9 µM
IC50 (Trypanosoma cruzi [3]): 91.5 µM

SMILES: O=C(Cn1ccnc1[N+](=O)[O-])NCc1ccccc1 [BENZNIDAZOLE]
IC50 (Trypanosoma brucei [7]; Trypanosoma brucei): 116 µM
IC50 (Trypanosoma brucei [8]): 114 µM
inhibition in vivo at 45 mg/kg (Trypanosoma cruzi [9]): 100%
Survival (Trypanosoma cruzi [10]): >30 days

SMILES: N/N=C/c1ccc([N+](=O)[O-])o1
IC50 [1]: 23.5 µM
IC50 [4]: 13.5 µM
IC50 [2]: 2.3 µM
IC50 [5]: 404 µM
IC50 (L6): 20 µM
IC50 (Leishmania donovani [6]): Toxic

SMILES: Nc1nc(N)nc(N/N=C/c2ccco2)n1
IC50 [1]: 16.5 µM
IC50 [4]: 29.3 µM
IC50 [2]: 12.9 µM
IC50 [5]: 15.9 µM
IC50 (L6): > 400 µM
IC50 (Trypanosoma cruzi [3]): > 400 µM
IC50 (Leishmania donovani [6]): Toxic

IC50 [1]: 5.6 µM
IC50 (Trypanosoma brucei [7]): 4.1 µM and 11.4 µM
IC50 [2]: 1.5 µM
IC50 (Trypanosoma cruzi [3]): 1.5 µM
IC50 (Trypanosoma brucei [8]): 4.3 µM
IC50 (Leishmania donovani [11]): 68 µM
SMILES: CC1CS(=O)(=O)CCN1/N=C/c1ccc([N+](=O)[O-])o1 (stereo not given) [NIFURTIMOX]
IC50 (L6): 68 µM

SMILES: Nc1nc(N)nc(N/N=C/c2ccc([N+](=O)[O-])s2)n1
IC50 [1]: 0.85 µM
IC50 [4]: 1.52 µM
IC50 [2]: 0.24 µM
IC50 [5]: 1.9 µM
IC50 (L6): 11.8 µM
IC50 (Trypanosoma cruzi [3]): 2.6 µM
IC50 (Leishmania donovani [6]): Toxic

SMILES: Nc1nc(N)nc(N/N=C/c2ccc([N+](=O)[O-])o2)n1
IC50 [1]: 0.23 µM
IC50 [4]: 0.38 µM
IC50 (Trypanosoma brucei [7]): 0.08 µM
IC50 (Trypanosoma brucei [7]; Trypanosoma brucei): 0.08 µM
IC50 [2]: 0.025 µM
IC50 [5]: 22.9 µM
IC50 (L6): 183 µM
IC50 (Trypanosoma cruzi [3]): 2.1 µM
Cured/Infected (Mus musculus [12]): 4
Cured/Infected (Mus musculus [13]): 1
Survival (Mus musculus [14]): >60 days
Survival (Mus musculus [15]): 35.25 days
IC50 (Trypanosoma brucei [8]): 0.1 µM
Survival (Trypanosoma cruzi [16]): 13 days
IC50 (Leishmania donovani [11]): > 12.5 µM

IC50 [2]: 46.3 µM
IC50 (Trypanosoma cruzi [3]): 122 µM
SMILES: N#Cc1ccc(/C=N/Nc2nc(N)nc(N)n2)o1

SMILES: N=C(N)c1ccc(OCCCCCOc2ccc(C(=N)N)cc2)cc1 [PENTAMIDINE]
Cured/Infected (Mus musculus [17]): 4
Cured/Infected (Mus musculus [18]): 0
Survival (Mus musculus [19]): >60 days
Survival (Mus musculus [20]): 42.75 days

SMILES: CNc1nc(NC)nc(N/N=C/c2ccc([N+](=O)[O-])o2)n1
IC50 [2]: 0.01 µM
IC50 (L6): 44.1 µM
IC50 (Trypanosoma cruzi [3]): 0.24 µM
Cured/Infected (Mus musculus [21]): 0
Survival (Mus musculus [14]): 5.25 days
IC50 (Leishmania donovani [11]): 3.14 µM

SMILES: O=[N+]([O-])c1ccc(/C=N/O)o1 [NIFUROXIME]
IC50 [1]: 1.18 µM
IC50 [4]: 1.26 µM
IC50 [2]: 0.68 µM
IC50 [5]: 300 µM
IC50 (L6): 40 µM
IC50 (Leishmania donovani [6]): Toxic

SMILES: Nc1nc(N)nc(Nc2ccc([As]3SCC(CO)S3)cc2)n1 (stereo not given) [MELARSOPROL]
IC50 [1]: 0.053 µM
IC50 [4]: 0.12 µM
IC50 [2]: 0.006 µM
IC50 [5]: 1.2 µM
IC50 (Trypanosoma cruzi [3]): 0.006 µM
Survival (Mus musculus [22]): >60 days
Cured/Infected (Mus musculus [23]): 4
Cured/Infected (Mus musculus [24]): 2
Cured/Infected (Mus musculus [25]): 0
Survival (Mus musculus [26]): >60 days
Survival (Mus musculus [27]): 21.25 days
IC50 (Leishmania donovani [11]): 7.8 µM

SMILES: Nc1nc(N)nc(N/N=C/c2ccccc2[N+](=O)[O-])n1
IC50 [1]: > 75 µM
IC50 [2]: 36.5 µM
IC50 (Trypanosoma cruzi [3]): 328 µM
